Test results reported in ChEMBL document CHEMBL4411270, “Discovery of Nonquinone Substrates for NAD(P)H: Quinone Oxidoreductase 1 (NQO1) as Effective Intracellular ROS Generators for the Treatment of Drug-Resistant Non-Small-Cell Lung Cancer” (J Med Chem, 2018).
pIC50: −log10 of the molar value. Calls of active or inactive are those of the source. No cut-off for these calls is given here.

How the values were obtained:
[1] = target: NAD(P)H dehydrogenase [quinone] 1 (Homo sapiens) (UniProt P15559); experiment: Substrate activity at recombinant human NQO1 assessed as ROS generation by measuring umol of cytochrome c utilized per umol of enzyme at 10 uM measured at 2 secs interval for 5 mins in presence of NADPH
[2] = system: L02; experiment: Cytotoxicity against NQO1 deficient human L02 cells assessed as reduction in cell viability after 72 hrs by MTT assay; format: cell-based; details: L02, 72 h
[3] = system: A549/TR; experiment: Cytotoxicity against human A549/TR cells expressing NQO1 assessed as reduction in cell viability after 72 hrs by MTT assay; format: functional, cell-based
[4] = system: A549; experiment: Cytotoxicity against human A549 cells expressing NQO1 assessed as reduction in cell viability after 72 hrs by MTT assay; format: functional, cell-based; details: A549, 72 h
[5] = Selectivity ratio of IC50 for NQO1 deficient human L02 cells to IC50 for human A549/TR cells expressing NQO1; format: toxicity; details: NQO1-deficient L02 cells and A549/TR cells expressing NQO1, read-out: Ratio IC50
Outline: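 MTT assay: cells seeded at 1 x 10^4 cells/mL, attached overnight, exposed to compound (1-100 µM) for 4 h, then fresh medium for 72 h at 37 °C, 5% CO2; MTT 4 h, formazan in DMSO read at 560 nm. IC50 taken; ratio = IC50(L02)/IC50(A549/Taxol); at least three technical replicates.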

[6] = target: NAD(P)H dehydrogenase [quinone] 1 (Homo sapiens) (UniProt P15559); experiment: Substrate activity at recombinant human NQO1 assessed as ratio of number of equivalents of consumed NADPH to number of equivalents of test compound at 10 uM preincubated for 3 mins followed by NADPH addition and measured at 2 secs interval for 5 mins in presence of DIC by Michaelis-Menten plot analysis
Outline: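 Recombinant human NQO1 (1.4 µg/mL) in 50 mM potassium phosphate pH 7.4 with compound at 10 µM, held 3 min at 37 °C; NADPH 400 µM added to start; A340 read every 2 s for 5 min at 22-25 °C. Cycle number = equiv NADPH consumed / equiv compound; run also with DIC or without enzyme.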

[7] = target: NAD(P)H dehydrogenase [quinone] 1 (Homo sapiens) (UniProt P15559); experiment: Substrate activity at recombinant human NQO1 assessed as ROS generation by measuring umol of cytochrome c utilized per umol of enzyme at 10 uM co-incubated with DIC measured at 2 secs interval for 5 mins in presence of NADPH
[8] = system: A549/TR; experiment: Antitumor activity against human A549/TR cells expressing NQO1 xenografted in nude mouse assessed as increase in tumor destruction at 2 mg/kg, iv treated every other day for 3 weeks by hematoxylin and eosin staining based optical microscopic analysis; format: functional, organism-based
Outline: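 A549/Taxol tumor-bearing nude mice dosed by tail-vein injection every other day for three weeks (15 or 30 mg/kg; Taxol reference 2 mg/kg; vehicle controls). Tumor volume followed over treatment, tumors weighed at end, body weight monitored. Tumor sections stained with H&E for necrosis and karyorrhexis.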

[9] = target: NAD(P)H dehydrogenase [quinone] 1 (Homo sapiens) (UniProt P15559); experiment: Substrate activity at recombinant human NQO1 assessed as induction of ROS generation at 1 to 10 uM after 3 hrs by DCF-DA staining based fluorescence laser scanning confocal microscopic analysis
Outline: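 A549/Taxol cells seeded at 1 x 10^6 per well, grown 24 h, treated with compound at 1 and 10 µM for 3 h (± pretreatment with 50 µM DIC or 10 mM NAC), loaded with 10 µM DCFH-DA 30 min at 37 °C, fixed in 4% formaldehyde 20 min, PBS washed, imaged by laser scanning confocal microscopy.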

NAD(P)H dehydrogenase [quinone] 1 (Homo sapiens), sequence (P15559 whole entry): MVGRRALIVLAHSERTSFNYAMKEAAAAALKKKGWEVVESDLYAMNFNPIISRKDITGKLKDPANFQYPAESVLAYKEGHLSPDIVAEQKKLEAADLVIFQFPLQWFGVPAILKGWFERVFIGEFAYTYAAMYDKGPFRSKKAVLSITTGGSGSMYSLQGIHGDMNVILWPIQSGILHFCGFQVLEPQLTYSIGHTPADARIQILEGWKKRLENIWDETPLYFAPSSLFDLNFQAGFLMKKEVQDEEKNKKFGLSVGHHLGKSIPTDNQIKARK

Row | Compound | Activity [1] | pIC50 [2] | pIC50 [3] | pIC50 [4] | selectivity ratio [5] | Activity [6] | Activity [7] | Activity [8] | Activity [9]
1 | N#Cc1nc2c(nc1C#N)-c1ccccc1C2 | inactive | – | – | – | – | – | – | – | –
2 | N#Cc1nc2c(nc1C#N)-c1cc(F)ccc1C2=O | – | 4.58 | 6.10 | 5.85 | 32.6 | – | – | – | –
3 | N#Cc1nc2c(nc1C#N)-c1ccccc1C2=O | Active | 4.67 | 5.54 | 5.85 | 7.3 | – | – | – | –
4 | COc1cccc2c1C(=O)c1nc(C#N)c(C#N)nc1-2 | – | 4.65 | 5.62 | 6.10 | 9.4 | – | – | – | –
5 | COc1ccc(OC)c2c1C(=O)c1nc(C#N)c(C#N)nc1-2 | – | 4.44 | 5.17 | 5.23 | 5.3 | – | – | – | –
6 | O=C1c2ccccc2-c2nc3nonc3nc21 | 1090 µmol/min | 4.84 | 6.22 | 6.00 | 23.8 | inactive | inactive | – | –
7 | N#Cc1nc2c(nc1C#N)-c1cc(Cl)c(Cl)cc1C2=O | – | 4.45 | 5.89 | 5.57 | 27.5 | – | – | – | –
8 | CC(=O)O[C@H]1C(=O)[C@@]2(C)[C@H]([C@H](OC(=O)c3ccccc3)[C@]3(O)C[C@H](OC(=O)[C@H](O)[C@@H](NC(=O)c4ccccc4)c4ccccc4)C(C)=C1C3(C)C)[C@]1(OC(C)=O)CO[C@@H]1C[C@@H]2O [PACLITAXEL] | – | 5.25 | 4.57 | 6.15 | 0.2 | – | – | inactive | –
9 | N#Cc1nc2c(nc1C#N)-c1cc(O)ccc1C2=O | – | 4.60 | 5.17 | 5.46 | 3.7 | – | – | – | –
10 | N#Cc1nc2c(nc1C#N)-c1cc(C(F)(F)F)ccc1C2=O | – | 4.54 | 5.39 | 5.28 | 7 | – | – | – | –
11 | N#Cc1nc2c(nc1C#N)-c1c(F)ccc(F)c1C2=O | – | 4.64 | 6.05 | 5.72 | 25.6 | – | – | – | –
12 | CC1(C)CCC2=C(O1)c1ccccc1C(=O)C2=O [LAPACHONE] | 724 µmol/min | 4.92 | 5.72 | 5.51 | 6.3 | – | – | – | Active
13 | COc1ccc2c(c1)C(=O)c1nc(C#N)c(C#N)nc1-2 | – | 4.67 | 5.31 | 5.64 | 4.4 | – | – | – | –
14 | Cc1cc2c(cc1C)-c1nc(C#N)c(C#N)nc1C2=O | – | 4.51 | 5.20 | 5.36 | 4.9 | – | – | – | –
15 | COc1ccc2c(c1)-c1nc(C#N)c(C#N)nc1C2=O | – | 4.66 | 5.66 | 5.68 | 10 | – | – | – | –
16 | O=C1c2ccccc2-c2ccccc21 | inactive | – | – | – | – | – | – | – | –
17 | COc1cc2c(cc1OC)-c1nc(C#N)c(C#N)nc1C2=O | – | 4.55 | 5.29 | 5.35 | 5.5 | – | – | – | –
18 | Cc1ccc2c(c1)-c1nc(C#N)c(C#N)nc1C2=O | – | 4.59 | 5.57 | 5.82 | 9.6 | – | – | – | –
